Measurements taken from ChEMBL document CHEMBL1122365, “Substituted 1,4-naphthoquinones vs. the ascitic sarcoma 180 of mice” (J Med Chem, 1983).
Values after ≈ are worked out from the molar mass of the structure shown.

Key:
[1] = Effective dose that would give a 25% increase in the survival time against the ascitic sarcoma 180 in mice; type: functional, Mus musculus
Procedure, shortened: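 Swiss mice given 10⁶ ascitic sarcoma 180 cells ip on day 0, then one ip dose of compound daily on days 1-3, with several dose levels. T/C is the mean survival of treated mice over the survival of untreated mice. ED25 is the daily dose giving T/C = 125%, interpolated or extrapolated from a semilog plot of T/C vs. log dose.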

[2] = system: Mus musculus; experiment: Maximum survival by an optimum dose at 7 mg/kg in treated to that of untreated mice; type: functional
[3] = Partition coefficient (logP); type: physicochemical; conditions: octanol/water
Procedure, shortened: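 Shake-flask method: four samples per compound (1.50–20.0 mg) each equilibrated between known volumes of 1-octanol and water. Solute concentration measured spectroscopically in the water phase; octanol-phase concentration taken by difference. Partition coefficient is the ratio of the two concentrations.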

[4] = Tested for acute toxicity which is the single dose given intraperitoneally that will kill one-half of the mice within 5 days; type: organism-based; conditions: mouse, in vivo, ip
[5] = Solubility in water was determined; type: physicochemical
[6] = system: Mus musculus; experiment: Maximum survival by an optimum dose at 4 mg/kg in treated to that of untreated mice; type: functional
[7] = system: Mus musculus; experiment: Maximum survival by an optimum dose at 80 mg/kg in treated to that of untreated mice; type: functional
[8] = system: Mus musculus; experiment: Maximum survival by an optimum dose at 3 mg/kg in treated to that of untreated mice; type: functional
[9] = system: Mus musculus; experiment: Maximum survival by an optimum dose at 20 mg/kg in treated to that of untreated mice; type: functional
[10] = system: Mus musculus; experiment: Maximum survival by an optimum dose at 100 mg/kg in treated to that of untreated mice; type: functional
[11] = system: Mus musculus; experiment: Maximum survival by an optimum dose at 60 mg/kg in treated to that of untreated mice; type: functional
[12] = system: Mus musculus; experiment: Maximum survival by an optimum dose at 6 mg/kg in treated to that of untreated mice; type: functional
[13] = system: Mus musculus; experiment: Maximum survival by an optimum dose at 25 mg/kg in treated to that of untreated mice; type: functional
[14] = system: Mus musculus; experiment: Maximum survival by an optimum dose at 30 mg/kg in treated to that of untreated mice; type: functional
[15] = Mus musculus, Sarcoma-180, read-out: ED25

SMILES	ED25 [1] [mmol/kg]	ED25 [1, 15] [mg/kg]	Optimal dose [2] [%]	logP ([3]; read-out: logP)	LD50 at 120 h [4] [mg/kg]	solubility [5] [µg/mL]	Optimal dose [6] [%]	logP [3]	Optimal dose [7] [%]	Optimal dose [8] [%]	Optimal dose [9] [%]	Optimal dose [10] [%]	Optimal dose [11] [%]	Optimal dose [12] [%]	Optimal dose [13] [%]	Optimal dose [14] [%]
CCCOC1=C(Cl)C(=O)c2ccccc2C1=O	0.01	2.45	271	2.95	20	–	–	–	–	–	–	–	–	–	–	–
CC(=O)NC1=C(Cl)C(=O)c2ccccc2C1=O	0.01	2.97	–	1.42	11	106 (≈ 425 µM)	284	–	–	–	–	–	–	–	–	–
O=C1C(Cl)=C(Nc2ccccc2)C(=O)c2ccccc21	0.331	94	–	–	1600	2.4 (≈ 8.46 µM)	–	4.04	117	–	–	–	–	–	–	–
CCOC1=C(Cl)C(=O)c2ccccc2C1=O	0.008	1.97	–	2.61	16	34.1 (≈ 144 µM)	–	–	–	230	–	–	–	–	–	–
NC1=C(Cl)C(=O)c2ccccc2C1=O	0.123	25.5	–	2.08	800	37.7 (≈ 182 µM)	–	–	–	–	112	–	–	–	–	–
O=C1C(=O)c2ccccc2C(O)=C1C1CCCC1	0.582	141	–	2.69	400	9.5 (≈ 39.2 µM)	–	–	–	–	–	116	–	–	–	–
COC1=C(Cl)C(=O)c2ccccc2C1=O	0.011	2.49	–	2.15	14	39.3 (≈ 177 µM)	315	–	–	–	–	–	–	–	–	–
COC1=CC(=O)c2ccccc2C1=O [2-Methoxy-1,4-naphthoquinone]	0.262	49.3	–	1.59	320	31.3 (≈ 166 µM)	–	–	–	–	–	–	154	–	–	–
O=C1C(Cl)=C(Cl)C(=O)c2ccccc21 [Dichlon]	0.022	4.89	–	3.16	–	–	–	–	–	–	–	–	–	189	–	–
O=C1C=C(O)C(=O)c2ccccc21 [LAWSONE]	0.19	33	–	1.07	100	255 (≈ 1460 µM)	–	–	–	–	–	–	–	–	104	–
CC1=CC(=O)c2ccccc2C1=O [MENADIONE]	0.174	30	–	2.25	150	10.6 (≈ 61.6 µM)	–	–	–	–	–	–	–	–	–	126
O=C1C=CC(=O)c2ccccc21 [NAPHTHOQUINONE]	0.012	1.9	–	1.74	5.5	89.4 (≈ 565 µM)	–	–	–	347	–	–	–	–	–	–
